# Tests used:
# [1] = tested on: Mycolicibacterium smegmatis; assay: Anti-tubercular activity against Mycobacterium smegmatis MC2 155 ATCC 700084 after 3 days by microdilution method; assay type: functional; settings: MC2 155 ATCC 700084, 72 h
# In short: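 M. smegmatis mc2155 grown in MB7H9 + 10% OADC at 37 °C with shaking to OD600 0.8. Inoculum set to 0.5 McFarland, diluted 1:100, and mixed 1:1 with two-fold serial dilutions in MB7H9. Plates incubated 3 days at 37 °C with growth and sterility controls. MIC taken as the lowest concentration with no visible growth.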
# [2] = Cytotoxicity against human MDM assessed as cell viability after 3 days by Alamar blue dye-based fluorocytometric analysis relative to control; settings: 72 h
# [3] = tested on: Mycobacterium tuberculosis; assay: Antibacterial activity against Mycobacterium tuberculosis H37Rv ATCC 27294T assessed as isoniazid MIC at 0.25 ug/ml after 7 days by microdilution checkerboard assay; assay type: functional; settings: 168 h
# In short: (§1)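 Two-dimensional checkerboard in H37Rv at 10^5 CFU/ml in MB7H9/OADC. Partner drug (amikacin, EtBr, isoniazid, ofloxacin or rifampin) two-fold serially diluted across columns 3-11. Test compound two-fold serially diluted down rows 2-6. Plates incubated 7 days at 37 °C, then MTT added overnight. […] Run in triplicate.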
# [4] = tested on: Mycobacterium tuberculosis; assay: Antibacterial activity against Mycobacterium tuberculosis H37Rv ATCC 27294T assessed as ethidium bromide MIC at 0.25 ug/ml after 7 days by microdilution checkerboard assay; assay type: functional; settings: 168 h; in short: as §1
# [5] = tested on: Mycobacterium tuberculosis; assay: Antibacterial activity against Mycobacterium tuberculosis H37Rv ATCC 27294T assessed as ethidium bromide MIC at 0.5 ug/ml after 7 days by microdilution checkerboard assay; assay type: functional; settings: 168 h; in short: as §1
# [6] = tested on: Mycobacterium tuberculosis; assay: Antibacterial activity against Mycobacterium tuberculosis H37Rv ATCC 27294T assessed as ethidium bromide MIC at 1 ug/ml after 7 days by microdilution checkerboard assay; assay type: functional; settings: 168 h; in short: as §1
# [7] = tested on: Mycobacterium tuberculosis; assay: Antibacterial activity against Mycobacterium tuberculosis H37Rv ATCC 27294T assessed as ethidium bromide MIC at 2 ug/ml after 7 days by microdilution checkerboard assay; assay type: functional; settings: 168 h; in short: as §1
# [8] = tested on: Mycobacterium tuberculosis; assay: Antibacterial activity against Mycobacterium tuberculosis H37Rv ATCC 27294T assessed as ethidium bromide MIC at 4 ug/ml after 7 days by microdilution checkerboard assay; assay type: functional; settings: 168 h; in short: as §1
# [9] = tested on: Mycobacterium tuberculosis; assay: Antibacterial activity against Mycobacterium tuberculosis H37Rv ATCC 27294T assessed as ethidium bromide MIC at 8 ug/ml after 7 days by microdilution checkerboard assay; assay type: functional; settings: 168 h; in short: as §1
# [10] = tested on: Mycobacterium tuberculosis; assay: Antibacterial activity against Mycobacterium tuberculosis H37Rv ATCC 27294T assessed as ethidium bromide MIC at 16 ug/ml after 7 days by microdilution checkerboard assay; assay type: functional; settings: 168 h; in short: as §1
# [11] = tested on: Mycobacterium tuberculosis; assay: Antibacterial activity against Mycobacterium tuberculosis H37Rv ATCC 27294T assessed as ofloxacin MIC at 0.25 ug/ml after 7 days by microdilution checkerboard assay; assay type: functional; settings: 168 h; in short: as §1
# [12] = tested on: Mycobacterium tuberculosis; assay: Antibacterial activity against Mycobacterium tuberculosis H37Rv ATCC 27294T assessed as ofloxacin MIC at 0.5 ug/ml after 7 days by microdilution checkerboard assay; assay type: functional; settings: 168 h; in short: as §1
# [13] = tested on: Mycobacterium tuberculosis; assay: Antibacterial activity against Mycobacterium tuberculosis H37Rv ATCC 27294T assessed as ofloxacin MIC at 1 ug/ml after 7 days by microdilution checkerboard assay; assay type: functional; settings: 168 h; in short: as §1
# [14] = tested on: Mycobacterium tuberculosis; assay: Antibacterial activity against Mycobacterium tuberculosis H37Rv ATCC 27294T assessed as ofloxacin MIC at 2 ug/ml after 7 days by microdilution checkerboard assay; assay type: functional; settings: 168 h; in short: as §1
# [15] = tested on: Mycobacterium tuberculosis; assay: Antibacterial activity against Mycobacterium tuberculosis H37Rv ATCC 27294T assessed as ofloxacin MIC at 4 ug/ml after 7 days by microdilution checkerboard assay; assay type: functional; settings: 168 h; in short: as §1
# [16] = tested on: Mycobacterium tuberculosis; assay: Antibacterial activity against Mycobacterium tuberculosis H37Rv ATCC 27294T assessed as ofloxacin MIC at 8 ug/ml after 7 days by microdilution checkerboard assay; assay type: functional; settings: 168 h; in short: as §1
# [17] = tested on: Mycobacterium tuberculosis; assay: Antibacterial activity against Mycobacterium tuberculosis H37Rv ATCC 27294T assessed as ofloxacin MIC at 16 ug/ml after 7 days by microdilution checkerboard assay; assay type: functional; settings: 168 h; in short: as §1
# [18] = tested on: Mycobacterium tuberculosis; assay: Antibacterial activity against Mycobacterium tuberculosis H37Rv ATCC 27294T assessed as amikacin MIC at 0.25 ug/ml after 7 days by microdilution checkerboard assay; assay type: functional; settings: 168 h; in short: as §1
# [19] = tested on: Mycobacterium tuberculosis; assay: Antibacterial activity against Mycobacterium tuberculosis H37Rv ATCC 27294T assessed as amikacin MIC at 0.5 ug/ml after 7 days by microdilution checkerboard assay; assay type: functional; settings: 168 h; in short: as §1
# [20] = tested on: Mycobacterium tuberculosis; assay: Antibacterial activity against Mycobacterium tuberculosis H37Rv ATCC 27294T assessed as amikacin MIC at 1 ug/ml after 7 days by microdilution checkerboard assay; assay type: functional; settings: 168 h; in short: as §1
# [21] = tested on: Mycobacterium tuberculosis; assay: Antibacterial activity against Mycobacterium tuberculosis H37Rv ATCC 27294T assessed as amikacin MIC at 2 ug/ml after 7 days by microdilution checkerboard assay; assay type: functional; settings: 168 h; in short: as §1
# [22] = tested on: Mycobacterium tuberculosis; assay: Antibacterial activity against Mycobacterium tuberculosis H37Rv ATCC 27294T assessed as amikacin MIC at 4 ug/ml after 7 days by microdilution checkerboard assay; assay type: functional; settings: 168 h; in short: as §1
# [23] = tested on: Mycobacterium tuberculosis; assay: Anti-tubercular activity against Mycobacterium tuberculosis H37Rv ATCC 27294T after 7 days by mircodilution method; assay type: functional; settings: 168 h
# In short: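 H37Rv grown static in MB7H9 + 10% OADC at 37 °C to OD600 0.8, then diluted to about 10^5 cells/ml. Mixed 1:1 with two-fold serial dilutions in MB7H9/OADC and incubated 7 days at 37 °C. MTT added to final 2.5% and plates incubated overnight. MIC is the lowest concentration with no colour change. Run in triplicate.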
# [24] = tested on: Mycobacterium tuberculosis; assay: Antibacterial activity against Mycobacterium tuberculosis H37Rv ATCC 27294T assessed as isoniazid MIC at 16 ug/ml after 7 days by microdilution checkerboard assay; assay type: functional; settings: 168 h; in short: as §1
# [25] = tested on: Mycobacterium tuberculosis; assay: Antibacterial activity against Mycobacterium tuberculosis H37Rv ATCC 27294T assessed as isoniazid MIC at 8 ug/ml after 7 days by microdilution checkerboard assay; assay type: functional; settings: 168 h; in short: as §1
# [26] = tested on: Mycobacterium tuberculosis; assay: Antibacterial activity against Mycobacterium tuberculosis H37Rv ATCC 27294T assessed as isoniazid MIC at 4 ug/ml after 7 days by microdilution checkerboard; assay type: functional; settings: 168 h; in short: as §1
# [27] = tested on: Mycobacterium tuberculosis; assay: Antibacterial activity against Mycobacterium tuberculosis H37Rv ATCC 27294T assessed as isoniazid MIC at 2 ug/ml after 7 days by microdilution checkerboard assay; assay type: functional; settings: 168 h; in short: as §1
# [28] = tested on: Mycobacterium tuberculosis; assay: Antibacterial activity against Mycobacterium tuberculosis H37Rv ATCC 27294T assessed as isoniazid MIC at 1 ug/ml after 7 days by microdilution checkerboard assay; assay type: functional; settings: 168 h; in short: as §1
# [29] = tested on: Mycobacterium tuberculosis; assay: Antibacterial activity against Mycobacterium tuberculosis H37Rv ATCC 27294T assessed as isoniazid MIC at 0.5 ug/ml after 7 days by microdilution checkerboard assay; assay type: functional; settings: 168 h; in short: as §1
# [30] = tested on: Mycobacterium tuberculosis; assay: Antibacterial activity against Mycobacterium tuberculosis H37Rv ATCC 27294T assessed as amikacin MIC at 8 ug/ml after 7 days by microdilution checkerboard assay; assay type: functional; settings: 168 h; in short: as §1
# [31] = tested on: Mycobacterium tuberculosis; assay: Antibacterial activity against Mycobacterium tuberculosis H37Rv ATCC 27294T assessed as amikacin MIC at 16 ug/ml after 7 days by microdilution checkerboard assay; assay type: functional; settings: 168 h; in short: as §1
# [32] = tested on: Mycobacterium tuberculosis; assay: Antibacterial activity against Mycobacterium tuberculosis H37Rv ATCC 27294T assessed as rifampin MIC at 0.25 ug/ml after 7 days by microdilution checkerboard assay; assay type: functional; settings: 168 h; in short: as §1
# [33] = tested on: Mycobacterium tuberculosis; assay: Antibacterial activity against Mycobacterium tuberculosis H37Rv ATCC 27294T assessed as rifampin MIC at 0.5 ug/ml after 7 days by microdilution checkerboard assay; assay type: functional; settings: 168 h
# In short: (§2)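 M. tuberculosis H37Rv grown in MB7H9 + 10% OADC at 37 °C to OD600 0.8; plates inoculated at 10^5 CFU/ml. Rifampicin two-fold serially diluted across columns, test compound two-fold diluted down rows (two-dimensional checkerboard). Sealed, 37 °C for seven days, then MTT added and incubated overnight. MIC read as no colour change. Triplicate.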
# [34] = tested on: Mycobacterium tuberculosis; assay: Antibacterial activity against Mycobacterium tuberculosis H37Rv ATCC 27294T assessed as rifampin MIC at 1 ug/ml after 7 days by microdilution checkerboard assay; assay type: functional; settings: 168 h; in short: as §2
# [35] = tested on: Mycobacterium tuberculosis; assay: Antibacterial activity against Mycobacterium tuberculosis H37Rv ATCC 27294T assessed as rifampin MIC at 2 ug/ml after 7 days by microdilution checkerboard assay; assay type: functional; settings: 168 h; in short: as §2
# [36] = tested on: Mycobacterium tuberculosis; assay: Antibacterial activity against Mycobacterium tuberculosis H37Rv ATCC 27294T assessed as rifampin MIC at 4 ug/ml after 7 days by microdilution checkerboard assay; assay type: functional; settings: 168 h; in short: as §2
# [37] = tested on: Mycobacterium tuberculosis; assay: Antibacterial activity against Mycobacterium tuberculosis H37Rv ATCC 27294T assessed as rifampin MIC at 8 ug/ml after 7 days by microdilution checkerboard assay; assay type: functional; settings: 168 h; in short: as §2
# [38] = tested on: Mycobacterium tuberculosis; assay: Antibacterial activity against Mycobacterium tuberculosis H37Rv ATCC 27294T assessed as rifampin MIC at 16 ug/ml after 7 days by microdilution checkerboard assay; assay type: functional; settings: 168 h; in short: as §2
structure (smiles),measurement,setting,value
CCSc1nnc(COc2ccccc2C2=NOC(c3ccc(Cl)cc3Cl)C2)n1NC(C)=O (stereo not drawn),MIC,[1],2 µg/mL
same,IC50,[2],9.7 µg/mL
same,MIC,[3],0.1 µg/mL
same,MIC,[4],12.5 µg/mL
same,MIC,[5],12.5 µg/mL
same,MIC,[6],12.5 µg/mL
same,MIC,[7],12.5 µg/mL
same,MIC,[8],6.25 µg/mL
same,MIC,[9],1.56 µg/mL
same,MIC,[10],0.39 µg/mL
same,MIC,[11],2 µg/mL
same,MIC,[12],1 µg/mL
same,MIC,[13],1 µg/mL
same,MIC,[14],1 µg/mL
same,MIC,[15],1 µg/mL
same,MIC,[16],1 µg/mL
same,MIC,[17],0.0312 µg/mL
same,MIC,[18],1 µg/mL
same,MIC,[19],1 µg/mL
same,MIC,[20],1 µg/mL
same,MIC,[21],1 µg/mL
same,MIC,[22],1 µg/mL
same,MIC,[23],8 µg/mL
same,MIC,[24],0.00156 µg/mL
same,MIC,[25],0.025 µg/mL
same,MIC,[26],0.1 µg/mL
same,MIC,[27],0.1 µg/mL
same,MIC,[28],0.1 µg/mL
same,MIC,[29],0.1 µg/mL
same,MIC,[30],0.25 µg/mL
same,MIC,[31],0.0312 µg/mL
same,MIC,[32],1 µg/mL
same,MIC,[33],0.5 µg/mL
same,MIC,[34],0.5 µg/mL
same,MIC,[35],0.25 µg/mL
same,MIC,[36],0.125 µg/mL
same,MIC,[37],0.0312 µg/mL
same,MIC,[38],0.0156 µg/mL
